Rows were chosen to be rich in hits. Some 2.4% of all compounds tested hit in one or more screens of this group.
HKDC1 inh = HKDC1 (human) hexokinase inhibition; Q2TB90; recombinant HKDC1, G6PDH/diaphorase resazurin coupled fluorescence; inhibition, % at 20 µM; 340,000 tested, 0.16% active; AID 493160;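 active means inhibition above about 35% when tested at 20 µM, limit read from the data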;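 further: plate controls were DMSO wells with enzyme for no effect and DMSO wells lacking enzyme for full effect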
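Assay system: recombinant HKDC1 hexokinase; detection: coupled resazurin fluorescence, excitation 525 nm, emission 613 nm; benchmarks: DMSO-plus-enzyme-mix negative control, buffer-substituted positive control; compound dosing: single 20 µM dose; schedule: 90 min at room temperature in dark; also added: glucose plus 1 mM ATP as hexokinase substrates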
PfM18AAP inh = blocks P. falciparum M18 aspartyl aminopeptidase; recombinant PfM18AAP, H-Glu-NHMec fluorogenic cleavage; inhibition, % at 7.35 µM; 290,000 tested, 1.2% active;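 active means inhibition above the campaign mean inhibition over all tested compounds plus 3 SD, cut at about 28% in these data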;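 further: 0% = plate median of test compound wells and 100% = 2 mM ZnCl2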
PfG6PD inh = PfG6PD (Plasmodium falciparum) enzyme inhibition. 350,000 tested, 0.78% active. PfGluPho enzyme, NADPH resazurin-diaphorase fluorescence. inhibition, % at 20 µM;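 active means inhibition reaching at least a set limit at 20 µM in the primary screen, cut at about 59% in these data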;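 further: 0% = DMSO wells with substrate and 100% = DMSO wells lacking glucose-6-phosphate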
A3A deaminase = inhibitors of human APOBEC3A DNA deaminase; P31941; recombinant A3A, FAM/TAMRA ssDNA deamination fluorescence; inhibition, % at 20 µM; 330,000 tested, 0.41% active; AID 493011;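 active means at least 40% inhibition at 20 µM here, with at most 30% in a related deaminase screen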;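 further: plate controls were A3A with DMSO for no effect and wells lacking A3A enzyme for full effect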
SUMO HTRF inh = inhibitors of human SUMOylation (UBC9). P63279. HTRF SUMOylation assay, SAE1/SAE2 + UBC9, in vitro. inhibition, % at 35 µM. 290,000 tested, 0.36% active; in the data active means inhibition above about 50%, passing the limit was not always enough
APOBEC3G inh = APOBEC3G (human) deaminase inhibition; AID 493012; 330,000 tested, 0.28% active; recombinant A3G, ssDNA deamination FAM/TAMRA fluorescence; inhibition, % at 20 µM; Q9HC16;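 active means inhibition of at least 40% at 20 µM, with no more than 30% in the related APOBEC3A deaminase screen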;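 further: plate controls were DMSO wells with A3G for no effect and wells lacking A3G enzyme for full effect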
Target sequence (Q9HC16 whole entry, looked up): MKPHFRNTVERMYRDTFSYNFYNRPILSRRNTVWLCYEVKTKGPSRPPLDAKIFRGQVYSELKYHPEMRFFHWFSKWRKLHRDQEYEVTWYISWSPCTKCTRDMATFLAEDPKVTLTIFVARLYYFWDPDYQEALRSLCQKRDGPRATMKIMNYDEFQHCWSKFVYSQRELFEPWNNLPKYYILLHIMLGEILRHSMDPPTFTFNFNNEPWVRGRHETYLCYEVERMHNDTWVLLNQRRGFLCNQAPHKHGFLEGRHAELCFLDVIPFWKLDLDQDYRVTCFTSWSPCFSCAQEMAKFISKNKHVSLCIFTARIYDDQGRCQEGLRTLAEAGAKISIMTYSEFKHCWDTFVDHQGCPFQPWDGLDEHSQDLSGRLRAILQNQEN
A3G conf = APOBEC3G (human) deaminase inhibition, confirmed | shares compounds with APOBEC3G inh | recombinant A3G ssDNA deaminase, UDG/FAM-TAMRA fluorescence | inhibition, % at 20 µM | 890 tested, 72% active;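 active means inhibition reaching a set limit in any replicate at 20 µM, the limit being 80% of the first screen's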
UDG ctr A3G = E. coli UDG inhibition in APOBEC3G counter-screen; 710 tested, under 10 active; UDG counterscreen, FAM/TAMRA oligo fluorescence; shares compounds with APOBEC3G inh; inhibition, % at 20 µM;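 active means compounds giving 40% or more inhibition at 20 µM in any one of the three replicates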;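 further: plate controls were DMSO wells with UDG and oligo for no effect and DMSO wells lacking both for full effect; inhibitors lower the FAM signal released by uracil excision and alkaline cleavage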
Target sequence (P12295 whole entry, looked up): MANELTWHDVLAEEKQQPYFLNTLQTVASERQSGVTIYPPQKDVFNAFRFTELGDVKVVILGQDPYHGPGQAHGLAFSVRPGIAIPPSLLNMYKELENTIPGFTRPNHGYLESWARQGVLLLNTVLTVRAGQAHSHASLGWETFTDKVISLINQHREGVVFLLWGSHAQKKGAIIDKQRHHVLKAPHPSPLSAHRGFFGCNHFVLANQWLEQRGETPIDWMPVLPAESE
The depositor's hits bear a star; . = not tested or not shown.

SMILES	HKDC1 inh	PfM18AAP inh	PfG6PD inh	A3A deaminase	SUMO HTRF inh	APOBEC3G inh	A3G conf	UDG ctr A3G
S=c1[nH]nc(COc2ccccc2)n1/N=C/c1ccco1	-10	28*	14	-4	2	59*	71*	-2
O=C(CN(c1ccc(F)cc1)S(=O)(=O)c1ccc2c(c1)OCCO2)NCc1ccncc1	-3	4	-15	-3	22	-3	.	.
COc1ccc(C2Nc3ccccc3C(=O)N2c2ccccc2)cc1Cn1cc([N+](=O)[O-])cn1 (stereo unspecified)	-3	-6	11	2	-1	-5	.	.
O=[N+]([O-])c1ccccc1/C=N/n1c(-c2ccccc2)n[nH]c1=S	0	16	47	-10	-7	51*	81*	-5
CC(C)(C)C1CCC2(CC1)NC(=S)N(c1ccccc1)N2 (stereo unspecified)	-1	7	3	-1	-3	49*	-9	-1
Cc1nnc(N=c2ssnc2Cl)o1	-88	.	116*	3	.	74*	89*	-3
COc1ccc(/C=C2/CCCC(CN(C)C)C2=O)cc1 (stereo unspecified)	15	.	44	.	.	.	.	.
Cc1c2cnn(CC(=O)Nc3c(F)c(F)cc(F)c3F)c(=O)c2c(C)n1Cc1ccccc1F	6	-7	-8	27	62*	45*	48*	-2
O=C(Nc1ccccc1)N1C(=O)C2(OCCO2)c2ccccc21	-4	-13	1	-1	18	-4	.	.
N#CC(c1nc2ccccc2nc1N1CCCC1)S(=O)(=O)c1cccs1 (stereo unspecified)	2	-8	41	-2	78	51*	5	0
CN(CC(=O)Nc1ccccc1Br)C(=O)c1ccccc1OCc1ccc(F)cc1	-1	.	-3	0	.	-6	.	.
Cc1cc2oc(=O)cc(Cn3ccnc3)c2cc1Cl	1	1	1	-2	-1	-5	.	.
CCC(CC)C(=O)c1c[nH]c(C(=O)N2CCN(c3ccc(OC)cc3)CC2)c1	2	1	-5	-6	4	48*	-2	-5
CC(=O)Nc1ccc(N2C(=O)CSC2c2c(F)cccc2Cl)cc1 (stereo unspecified)	-1	-4	3	-2	5	-10	.	.
Cc1ccccc1C(=O)NNC(=S)NC(=O)COc1ccccc1	-5	-55	4	-8	15	44*	64*	-2
CCOC(=O)c1c(NC(=O)CCC(=O)O)sc2c1CCCCC2	-5	5	45	1	9	40*	23	.
Cc1cc(=O)n2[nH]c(-c3ccsc3-n3c(C)ccc3C)cc2n1	13	23	37	29	65*	43*	44*	-5
S=C(Nc1ccccc1)N1CCOCC1	1	2	3	-2	22	-5	.	.
CCn1nnc(-c2ccccc2NS(=O)(=O)c2ccc(S(=O)(=O)N3CCCCCC3)cc2)n1	0	-2	-1	0	-10	-5	.	.
COC(=O)c1cnc(NNC(=O)c2ccc([N+](=O)[O-])cc2)nc1C(F)(F)F	0	2	5	1	-1	10	.	.
CCCCCc1ccc(-c2ccc(/C=C/C(=O)O)cc2)nc1	13	-15	-25	0	18	89*	-4	.
COC(=O)/C=c1/s/c(=C(/C#N)C(=O)N2CCCCC2)n(-c2ccccc2)c1=O	-5	-1	2	0	3	-7	.	.
CCn1nc(C)c(CNC(=O)C2CCC(=O)N(CCc3ccc(Cl)cc3)C2)c1C (stereo unspecified)	5	-2	-4	6	4	44*	-1	.
O=C(COc1cccc2ccccc12)N/N=C/c1ccc(Sc2nc3ccccc3s2)o1	6	8	27	-7	14	-10	.	.
COC(=O)c1sc(NC(=O)CSc2nnnn2C)nc1C	-1	-1	12	-1	-2	56*	-6	0
SMILES	HKDC1 inh	PfM18AAP inh	PfG6PD inh	A3A deaminase	SUMO HTRF inh	APOBEC3G inh	A3G conf	UDG ctr A3G
COc1cc(OC)cc(-c2n[nH]c(=S)n2-c2ccc3c(c2)OCCO3)c1	10	1	40	-4	0	33	.	.
C=CCn1c(CSc2nc3ccccc3s2)n[nH]c1=S	-8	11	21	-3	4	45*	75*	-2
CCOC(=O)N1CCN(C(=O)Cc2cccc3ccccc23)CC1	-7	-9	-8	-2	0	-1	.	.
CC(C)(O)C1Cc2cc(/C=C/C(=O)O)c(O)cc2O1 (stereo unspecified)	1	-3	25	0	17	82*	94*	-2
CN(C)S(=O)(=O)c1cc(NC(=O)CN2CCN(c3ccc(O)cc3)CC2)ccc1Cl	-5	27	43	-2	11	58*	17	-6
COc1ccc(Cc2n[nH]c(=S)n2N)cc1OC	6	18	58	1	10	61*	58*	0
CCCc1cc(-c2n[nH]c(=S)n2CC)cs1	0	5	20	-5	5	43*	79*	-5
Cc1oc2ccc(OC(=O)N3CCOCC3)cc2c1C(=O)OC(C)C	-5	-2	5	-1	15	-2	.	.
CCOc1ccc(Nc2ncnc(N)n2)cc1	-5	-9	3	4	16	1	.	.
CC(=O)Oc1ccc(-c2csnn2)cc1	3	3	7	-1	22	-1	.	.
Brc1ccccc1Cn1cnc2ccccc21	6	5	-13	0	4	-5	.	.
O=C(NCCNc1ccc(Cl)cc1[N+](=O)[O-])c1ccccc1F	0	-4	4	-2	-14	-3	.	.
O=C(Nc1nnc(-c2ccco2)s1)C1CCCCC1	2	6	-18	-2	13	56*	-3	1
CCc1cc(-c2n[nH]c(=S)n2CC)cs1	-7	14	24	-3	14	52*	83*	0
Cc1ccc(S(=O)(=O)N/N=C/c2ccccc2O)cc1[N+](=O)[O-]	-2	5	-1	3	13	-12	.	.
CCOc1ccccc1N1C(=O)CC(Sc2n[nH]c(-c3ccccc3)n2)C1=O (stereo unspecified)	-11	-55	29	-2	10	58*	66*	0

Screens deposited in PubChem by several laboratories.
